One assay deals with Enterococcus faecalis. The assay is described as follows: Compound was tested in vitro for antibacterial activity against Streptococcus faecalis UC 694. It is filed as functional. The gist of the method:
(§1)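 MIC by microplate broth dilution: serial twofold dilutions of antibiotic in brain-heart infusion broth, each well inoculated with standardized cell suspension to ~10^5 viable cells per mL of drug-supplemented medium. Incubated 37 °C for 20 h; MIC read as lowest concentration inhibiting visible growth.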

A further assay concerns Salmonella typhi. The assay is described as follows: Compound was tested in vitro for antibacterial activity against Salmonella typhi UC 215. The note with it: Salmonella enterica. It counts as functional, Salmonella enterica subsp. enterica serovar Typhi. The procedure, abridged: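 Microplate broth dilution: serial twofold antibiotic dilutions in brain-heart infusion broth, inoculated with a standardized cell suspension to a final ~10^5 viable cells per mL. Incubated 37 °C for 20 h. MIC read as the lowest concentration that inhibited visible growth.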

The subject of assay [1] is Pseudomonas aeruginosa. The assay is described as follows: Compound was tested in vitro for antibacterial activity against Pseudomonas aeruginosa UC 95. It counts as functional. The procedure, abridged:
as §1

The test system of the next assay is Klebsiella pneumoniae. The assay is described as follows: Compound was tested in vitro for antibacterial activity against Klebsiella pneumoniae UC 58. It counts as functional. The gist of the method:
as §1

The subject of assay [2] is Pseudomonas aeruginosa. The assay is described as follows: Compound was tested in vitro for antibacterial activity against Pseudomonas aeruginosa UC 3680. It is filed as functional. The procedure, abridged: as §1
A further assay has as its system Proteus mirabilis. The assay is described as follows: Compound was tested in vitro for antibacterial activity against Proteus mirabilis UC 6671. It is filed as functional. The procedure, abridged: as §1
For a further assay, the system named is Escherichia coli. The assay is described as follows: Compound was tested in vitro for antibacterial activity against Escherichia coli UC 45. It is filed as functional. The procedure, abridged:
as §1

Assay [3] has as its system Pseudomonas aeruginosa. The assay is described as follows: Compound was tested in vitro for antibacterial activity against Pseudomonas aeruginosa UC 3679. It is filed as functional. The gist of the method:
as §1

Assay [4] is described as follows: Compound was tested in vitro for antibacterial activity against Salmonella schottmuelleri UC 126. It is filed as functional. The gist of the method:
as §1

A further assay deals with Staphylococcus aureus. The assay is described as follows: Compound was tested in vitro for antibacterial activity against Staphylococcus aureus UC76. It counts as functional. The gist of the method:
as §1

Another assay concerns Streptococcus pneumoniae. The assay is described as follows: Compound was tested in vitro for antibacterial activity against Streptococcus pneumoniae UC 41. It counts as functional. The gist of the method: as §1
The test system of assay [5] is Pseudomonas aeruginosa. The assay is described as follows: Compound was tested in vitro for antibacterial activity against Pseudomonas aeruginosa UC 3681. It is filed as functional. The gist of the method: as §1
In another assay the test system is Proteus vulgaris. The assay is described as follows: Compound was tested in vitro for antibacterial activity against Proteus vulgaris UC 93. It is filed as functional. The gist of the method: as §1
The test system of the next assay is Streptococcus pyogenes. The assay is described as follows: Compound was tested in vitro for antibacterial activity against Streptococcus pyogenes UC 152. It is filed as functional. The procedure, abridged: as §1
A further assay deals with Serratia marcescens. The assay is described as follows: Compound was tested in vitro for antibacterial activity against Serratia marcescens UC 131. It counts as functional. The procedure, abridged: as §1
Assay [6] has as its system Pseudomonas aeruginosa. The assay is described as follows: Compound was tested in vitro for antibacterial activity against Pseudomonas aeruginosa UC 6436. It counts as functional. The procedure, abridged:
as §1

Assay [7] deals with Pseudomonas aeruginosa. The assay is described as follows: Compound was tested in vitro for antibacterial activity against Pseudomonas aeruginosa UC 3683. It is filed as functional. The procedure, abridged: as §1
Assay [8] relates to Pseudomonas aeruginosa. The assay is described as follows: Compound was tested in vitro for antibacterial activity against Pseudomonas aeruginosa UC 3682. It is filed as functional. The gist of the method:
as §1

In brackets after ≈: the same amount, converted by molar mass. Some results are limits rather than exact numbers.

The MIC is the lowest concentration that inhibits growth of the organism. Consider `NCC1CCC(N)C(OC2C(N)CC(N)C(OC3CC(N)C(O)C(CO)O3)C2O)O1` (stereo not drawn), for which the MIC was determined as 250 µg/mL (≈ 574 µM) in the assay with Enterococcus faecalis; 15.6 µg/mL (≈ 35.8 µM) in the assay on Salmonella typhi; 7.8 µg/mL (≈ 17.9 µM) with Pseudomonas aeruginosa [1]; 15.6 µg/mL (≈ 35.8 µM) in the assay on Pseudomonas aeruginosa [1] (Pseudomonas aeruginosa, read-out: MIC); 3.9 µg/mL (≈ 8.95 µM) in the assay on Klebsiella pneumoniae; 7.8 µg/mL (≈ 17.9 µM) in the assay on Pseudomonas aeruginosa [2]. Further, the MIC is 62.5 µg/mL (≈ 144 µM) against Proteus mirabilis; 62.5 µg/mL (≈ 144 µM) in the assay with Escherichia coli; 7.8 µg/mL (≈ 17.9 µM) in the assay with Pseudomonas aeruginosa [3]; 15.6 µg/mL (≈ 35.8 µM) in assay [4]; less than 1 µg/mL against Staphylococcus aureus; 250 µg/mL (≈ 574 µM) with Streptococcus pneumoniae. The MIC in the assay with Pseudomonas aeruginosa [5] is 15.6 µg/mL (≈ 35.8 µM); against Proteus vulgaris, 31.2 µg/mL (≈ 71.6 µM); in the assay on Streptococcus pyogenes, 7.8 µg/mL (≈ 17.9 µM); with Serratia marcescens it was 15.6 µg/mL (≈ 35.8 µM); against Pseudomonas aeruginosa [6] it was greater than 125 µg/mL; in the assay with Pseudomonas aeruginosa [7] it was 7.8 µg/mL (≈ 17.9 µM). Moreover, it took 15.6 µg/mL (≈ 35.8 µM) to inhibit growth against Pseudomonas aeruginosa [8] (MIC).

As for `NCC1OC(OC2C(N)CC(N)C(OC3CC(N)C(O)C(CO)O3)C2O)C(N)C(O)C1O` (stereo not drawn), the MIC was determined as 1000 µg/mL (≈ 2140 µM) in the assay on Enterococcus faecalis; 3.9 µg/mL (≈ 8.34 µM) with Klebsiella pneumoniae; 62.5 µg/mL (≈ 134 µM) with Proteus mirabilis; 31.2 µg/mL (≈ 66.7 µM) in the assay with Escherichia coli; 15.6 µg/mL (≈ 33.4 µM) in assay [4]; 3.9 µg/mL (≈ 8.34 µM) against Staphylococcus aureus. For the same compound, the MIC in the assay with Streptococcus pneumoniae was found to be 500 µg/mL (≈ 1070 µM); in the assay with Streptococcus pyogenes it was 15.6 µg/mL (≈ 33.4 µM); in the assay with Serratia marcescens, 31.2 µg/mL (≈ 66.7 µM).

Source of the values: ChEMBL document CHEMBL1121766, “Chemical modification of aminoglycosides. 3. Synthesis of 2"-deoxykanamycins from neamine” (1981).
